Legend:
Homo sapiens [1] = species on record: Homo sapiens; test: Compound was evaluated for the lysis of human erythrocytes at a concentration of 1 mM for 30 minutes at 37 degree C; format: functional
Summary of the method: (§1)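 Washed human erythrocytes (0.4 × 10⁸ cells) in phosphate-buffered saline with no protein in the medium; compound at 1 mM final; 30 min at 37 °C. Cells pelleted, then supernatant absorbance compared with freeze-thawed cells to give percent hemolysis.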

Homo sapiens [2] = species on record: Homo sapiens; test: Lysis of human erythrocytes at a concentration of 1 mM for 30 minutes at 37 degree C; format: functional; summary of the method: as §1
Plasmodium falciparum = test: In vitro antimalarial activity against Plasmodium falciparum D10

| SMILES | Hemolysis (Homo sapiens [1]) [%] | Hemolysis (Homo sapiens [2]) [%] | IC50 (Plasmodium falciparum) [nM] |
| --- | --- | --- | --- |
| C[C@@H]1CC[C@H]2[C@@H](C)C(=O)O[C@@H]3O[C@@]4(C)CC[C@@H]1[C@]32OO4 [ARTEMISININ] | 4 |  |  |
| C1CCC([C@H]2OO[C@@H](C3CCCCC3)[C@H]3O[C@H]32)CC1 |  | 5 | 320 |
| C1CCC([C@H]2OOC[C@@H]3O[C@@H]32)C1 |  | 1 | 1400 |
| C1CCC(C[C@H]2OOC[C@@H]3O[C@@H]32)CC1 |  | 3 | > 10000 |
| c1ccc(C2(c3ccccc3)OOCC3OC32)cc1 (stereo not given) |  | 1 | 5000 |
| C1CCC(C[C@H]2OOC[C@H]3O[C@@H]23)CC1 |  | 6 | 2000 |
| CCN(CC)CCCC(C)Nc1ccnc2cc(Cl)ccc12 (stereo not given) [CHLOROQUINE] |  | 1 |  |
| C1=C[C@H](C2CCCCC2)OO[C@@H]1c1ccccc1 |  | 9 | 8100 |
| C1=C[C@H](C2CCC2)OO[C@@H]1C1CCC1 |  | 32 | > 10000 |
| C[C@@H]1OO[C@H](CC(=O)OC23CC4CC(CC(C4)C2)C3)[C@H]2O[C@H]21 |  | 6 | 1300 |
| C[C@H]1C=C[C@@H](CCCO)OO1 |  | 0 | 2500 |
| O=C(C1CCCCC1)[C@H]1O[C@H]1[C@@H](O)C1CCCCC1 |  | 8 | > 10000 |
| C1=C[C@@H](C23C[C@H]4C[C@@H](C2)C[C@@H](C3)C4)OOC1 |  | 100 | 1300 |
| C1=C[C@H](c2ccccc2)OO[C@@H]1c1ccccc1 |  | 4 | 6000 |
| CCCCCCC[C@@H]1C=C[C@H](CCC)OO1 |  | 62 | > 10000 |
| C1CCC([C@H]2OO[C@@H](C3CCCCC3)[C@@H]3O[C@@H]32)CC1 |  | 6 | 500 |
| C1=C[C@@H](CC2CCCCC2)OOC1 |  | 100 | 9500 |
| CCCCCCC[C@H]1OO[C@@H](CCC)[C@H]2O[C@H]21 |  | 51 | > 10000 |
| C1CCC([C@H]2OO[C@@H](C3CCCC3)[C@H]3O[C@H]32)C1 |  | 9 | 500 |
| C1CC([C@H]2OO[C@@H](C3CCC3)[C@H]3O[C@H]32)C1 |  | 1 | 1600 |

| SMILES | Hemolysis (Homo sapiens [1]) [%] | Hemolysis (Homo sapiens [2]) [%] | IC50 (Plasmodium falciparum) [nM] |
| --- | --- | --- | --- |
| C1=C[C@@H](C2CCCCC2)OOC1 |  | 100 | 3200 |
| O=C(c1ccccc1)[C@H]1O[C@H]1[C@@H](O)c1ccccc1 (stereo in doubt; 7j) |  | 2 |  |
| C1CCC([C@H]2OOC[C@H]3O[C@@H]23)C1 |  | 1 | 1400 |
| CCCCCCC[C@H]1OO[C@@H](CCC)[C@@H]2O[C@@H]21 |  | 47 | > 10000 |
| C1CCC([C@H]2OOC[C@@H]3O[C@@H]32)CC1 |  | 2 | > 10000 |
| C[C@@H]1OO[C@H](CC(=O)OC23CC4CC(CC(C4)C2)C3)[C@@H]2O[C@@H]21 |  | 4 | 5000 |
| C[C@]12COO[C@H](c3ccccc3)[C@H]1O2 |  | 2 | > 10000 |
| C[C@@H]1OO[C@H](c2ccccc2)[C@H]2O[C@H]21 |  | 2 | > 10000 |
| CCC[C@H]1C=C[C@@H](CCC)OO1 |  | 2 | > 10000 |
| C1=C[C@H](C2CCCC2)OO[C@@H]1C1CCCC1 |  | 52 | 600 |
| C1CC([C@H]2OO[C@@H](C3CCC3)[C@@H]3O[C@@H]32)C1 |  | 1 | 2900 |
| C1=C[C@H](C2CCCCC2)OO[C@@H]1C1CCCCC1 |  | 100 | 1200 |
| c1ccc([C@H]2OO[C@@H](c3ccccc3)[C@@H]3O[C@@H]32)cc1 |  | 5 | > 10000 |
| C1CCC([C@H]2OO[C@@H](C3CCCC3)[C@@H]3O[C@@H]32)C1 |  | 8 | 500 |
| C[C@H]1C=C[C@@H](c2ccccc2)OO1 |  | 32 | > 10000 |
| C[C@H]1C=C[C@@H](CC(=O)OC23C[C@H]4C[C@@H](C2)C[C@@H](C3)C4)OO1 |  | 27 | 1000 |
| C1C2CC3CC1CC([C@H]1OOC[C@@H]4O[C@@H]41)(C2)C3 |  | 41 | 4000 |
| c1ccc([C@H]2OO[C@@H](C3CCCCC3)[C@@H]3O[C@@H]32)cc1 |  | 2 | > 10000 |
| C1=C[C@@H](C2CCCC2)OOC1 |  | 11 | > 10000 |

From ChEMBL document CHEMBL1149128, “Novel endoperoxide antimalarials: synthesis, heme binding, and antimalarial activity” (J Med Chem, 2004)
